Measurements reported in ChEMBL document CHEMBL6078676, “In Vitro and In Vivo Leishmanicidal Activity of Beauvericin” (J Nat Prod, 2024).
In brackets after ≈: the same amount, converted by molar mass. Activity calls are given as the source filed them. The rule behind the calls is not given here.

Legend:
[1] = system: Leishmania amazonensis; test: Antileishmanial activity against Leishmania amazonensis IFLA/BR/67/PH8 promastigote assessed as parasite killing incubated for 24 hrs; assay type: functional, organism-based; conditions: IFLA/BR/67/PH8, 24 h
In short: (§1)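 Axenic parasites (5 × 10^6/well) were exposed for 24 h to increasing concentrations of compound dissolved in DMSO. MTT (5 mg/mL) was added for 3 h and the reaction stopped with 20% SDS. Formazan was read at 600 nm against a 650 nm reference to give EC50. Leishmania grew in supplemented M199 pH 7.4 at 25 °C; T. cruzi Y epimastigotes grew in LIT with 10% FBS at 28 °C.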

[2] = system: Leishmania amazonensis; test: Antileishmanial activity against Leishmania amazonensis IFLA/BR/67/PH8 intracellular amastigote assessed as parasite killing incubated for 24 hrs; assay type: functional, organism-based; conditions: IFLA/BR/67/PH8, 24 h
[3] = system: Leishmania braziliensis; test: Antileishmanial activity against Leishmania braziliensis MHOM/BR/91/H3227 promastigote assessed as parasite killing incubated for 24 hrs; assay type: functional, organism-based; conditions: MHOM/BR/91/H3227, 24 h; in short: as §1
[4] = system: Leishmania braziliensis; test: Antileishmanial activity against Leishmania braziliensis MHOM/BR/91/H3227 intracellular amastigote assessed as parasite killing incubated for 24 hrs; assay type: functional, organism-based; conditions: MHOM/BR/91/H3227, 24 h
[5] = system: Trypanosoma cruzi; test: Antitrypanosomal activity against Trypanosoma cruzi Y epimastigote assessed as parasite killing incubated for 24 hrs; assay type: functional, organism-based; in short: as §1
[6] = Cytotoxicity against mouse BMDM cells assessed as cell viability incubated for 24 hrs by MTT assay; assay type: toxicity, cell-based
In short: (§2)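 MTT viability after 24 h exposure to increasing concentrations (DMSO solution) gave CC50. BMDM (4 × 10^5/well) were differentiated for 7 days from female BALB/c marrow in RPMI with 20% FBS and 30% L929 supernatant. L929 fibroblasts (5 × 10^4/well) were in supplemented RPMI. Both were held at 37 °C, 5% CO2. Read at 600/650 nm after 3 h MTT and SDS stop.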

[7] = Cytotoxicity against mouse L929 cells assessed as cell viability measured for 24 hrs by MTT assay; assay type: toxicity, cell-based; in short: as §2
[8] = Selectivity index, ratio of CC50 for cytotoxicity against mouse BMDM cells assessed as cell viability to EC50 for antileishmanial activity against Leishmania amazonensis IFLA/BR/67/PH8 promastigote assessed as parasite killing; assay type: toxicity, cell-based; conditions: read-out: Ratio CC50/EC50
In short: (§3)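 Ratio of 24 h MTT CC50 in BALB/c BMDM to Leishmania EC50.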

[9] = Selectivity index, ratio of CC50 for cytotoxicity against mouse BMDM cells assessed as cell viability to EC50 for antileishmanial activity against Leishmania amazonensis IFLA/BR/67/PH8 intracellular amastigote; assay type: toxicity, cell-based; conditions: read-out: Ratio CC50/EC50; in short: as §3
[10] = Selectivity index, ratio of CC50 for cytotoxicity against mouse BMDM cells assessed as cell viability to EC50 for antileishmanial activity against Leishmania braziliensis MHOM/BR/91/H3227 promastigote assessed as parasite killing; assay type: toxicity, cell-based; conditions: read-out: Ratio CC50/EC50; in short: as §3
[11] = Selectivity index, ratio of CC50 for cytotoxicity against mouse BMDM cells assessed as cell viability to EC50 for antileishmanial activity against Leishmania braziliensis MHOM/BR/91/H3227 intracellular amastigote assessed as parasite killing; assay type: toxicity, cell-based; conditions: read-out: Ratio CC50/EC50; in short: as §3
[12] = Selectivity index, ratio of CC50 for cytotoxicity against mouse L929 cells assessed as cell viability to EC50 for antitrypanosomal activity against Trypanosoma cruzi Y epimastigote assessed as parasite killing; assay type: toxicity, cell-based; conditions: read-out: Ratio CC50/EC50
In short: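 Ratio of 24 h MTT CC50 in L929 fibroblasts to T. cruzi Y epimastigote EC50.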

[13] = system: Leishmania amazonensis; test: Induction of membrane morphological changes in Leishmania amazonensis IFLA/BR/1967/PH8 promastigote upto 1.2 uM incubated for 24 hrs by optical microscopic analysis; assay type: functional, organism-based
[14] = system: Leishmania amazonensis; test: Induction of membrane morphological changes in Leishmania amazonensis IFLA/BR/67/PH8 promastigote assessed as shortening of cell body at 2.4 to 9.6 uM incubated for 24 hrs by optical microscopic analysis; assay type: functional, organism-based; conditions: dose 2.4-9.6 µM
[15] = system: Leishmania amazonensis; test: Induction of membrane morphological changes in Leishmania amazonensis IFLA/BR/67/PH8 promastigote assessed as rounding of cell body at 2.4 to 9.6 uM incubated for 24 hrs by optical microscopic analysis; assay type: functional, organism-based; conditions: dose 2.4-9.6 µM
[16] = system: Leishmania amazonensis; test: Induction of membrane morphological changes in Leishmania amazonensis IFLA/BR/67/PH8 promastigote assessed as aberrant nuclei 2.4 to 9.6 uM incubated for 24 hrs by optical microscopic analysis; assay type: functional, organism-based; conditions: dose 2.4-9.6 µM
[17] = system: Leishmania amazonensis; test: Induction of membrane morphological changes in Leishmania amazonensis IFLA/BR/67/PH8 promastigote assessed as cell debris formation 2.4 to 9.6 uM incubated for 24 hrs by optical microscopic analysis; assay type: functional, organism-based; conditions: dose 2.4-9.6 µM
[18] = system: Leishmania braziliensis; test: Induction of membrane morphological changes in Leishmania braziliensis MHOM/BR/91/H3227 assessed as appearance of slender cell bodies at 1.2 to 9.6 uM incubated for 24 hrs by optical microscopic analysis; assay type: functional, organism-based; conditions: dose 1.2-9.6 µM
[19] = system: Leishmania braziliensis; test: Induction of membrane morphological changes in Leishmania braziliensis MHOM/BR/91/H3227 assessed as appearance of sperm-like structure at 1.2 to 9.6 uM incubated for 24 hrs by optical microscopic analysis; assay type: functional, organism-based; conditions: dose 1.2-9.6 µM
[20] = system: Leishmania braziliensis; test: Induction of membrane morphological changes in Leishmania braziliensis MHOM/BR/91/H3227 assessed as appearance of leaf-like promastigotes at 1.2 to 9.6 uM incubated for 24 hrs by optical microscopic analysis; assay type: functional, organism-based; conditions: dose 1.2-9.6 µM
[21] = system: Leishmania amazonensis; test: Antileishmanial activity against Leishmania amazonensis IFLA/BR/67/PH8 amastigotes infected in mouse BMDM cells assessed as inhibition of parasite growth upto 1.6 uM pre-infected in cells for 24 hrs followed by compound addition and measured after 48 hrs by cell imaging analysis; assay type: functional, organism-based
In short: (§4)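 BALB/c BMDM (4 × 10^5) on coverslips were infected with stationary-phase L. amazonensis promastigotes, MOI 5, for 24 h at 34 °C, 5% CO2. After a PBS wash, cells received fresh RPMI with 0.4–1.6 μM. Incubation ran 24 h, 48 h, or 24 + 24 h with fresh medium. Cells were MeOH-fixed and stained; ≥300 cells were counted for infection rate, amastigotes/100 macrophages, and their product, relative to untreated. Two independent assays in triplicate.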

[22] = system: Leishmania amazonensis; test: Antileishmanial activity against Leishmania amazonensis IFLA/BR/67/PH8 amastigotes infected in mouse BMDM cells assessed as reduction in infectivity index at 1.6 uM pre-infected in cells for 24 hrs followed by compound addition and measured after 48 hrs; assay type: functional; design: scale not given: the % may be the effect or the level left; in short: as §4
[23] = system: Leishmania amazonensis; test: Antileishmanial activity against Leishmania amazonensis IFLA/BR/67/PH8 amastigotes infected in mouse BMDM cells at 1.6 uM pre-infected in cells for 24 hrs followed by compound addition and measured after 48 hrs; assay type: functional, organism-based; in short: as §4
[24] = system: Leishmania braziliensis; test: Antileishmanial activity against Leishmania braziliensis MHOM/BR/91/H3227 intracellular amastigotes infected in mouse BMDM cells assessed as reduction in infectivity index at 1.6 uM pre-infected in cells for 24 hrs followed by compound addition and measured after 48 hrs by cell imaging analysis; assay type: functional; design: scale not given: the % may be the effect or the level left
In short: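 BMDM infected with stationary-phase L. braziliensis promastigotes, MOI 10, for 24 h at 34 °C, 5% CO2. After washing, cells were given 0.4–1.6 μM in fresh RPMI for 48 h. MeOH fixation and staining, then ≥300 host cells counted. Infectivity index (infection rate × amastigotes per 100 macrophages) expressed relative to untreated; two independent assays in triplicate.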

[25] = Cytotoxicity against mouse BMDM cells assessed as cell viability at 1.6 uM incubated for 24 hrs by MTT assay; assay type: toxicity, cell-based
[26] = system: Leishmania amazonensis; test: Antileishmanial activity against Leishmania amazonensis IFLA/BR/67/PH8 amastigotes infected in female BALB/c mouse assessed as reduction in parasite burden at 5 to 10 mg/kg, ip administered for 15 days; assay type: functional, organism-based; conditions: dose 5-10 mg/kg, time 15.0 day
In short: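 Female BALB/c mice (35 days old) were infected at the tail base with ~1 × 10^6 stationary-phase L. amazonensis promastigotes. Treatment was 5 or 10 mg/kg/day ip in 150 μL DMSO/0.9% NaCl (1:9), daily for 15 days from week 7 to week 9; vehicle controls, 5 per group. Lesion parasite load was measured by limiting dilution in M199 with wells read after 7 days.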

[27] = system: MDA-MB-231; test: Inhibition of cell migration in human MDA-MB-231 cells; assay type: functional, cell-based
[28] = system: PC-3; test: Inhibition of cell migration in human PC-3 cells; assay type: functional, cell-based
[29] = system: Cell membrane; test: Induction of cell membrane permeabilization in Leishmania amazonensis IFLA/BR/67/PH8 promastigotes incubated for 24 hrs; assay type: subcellular
In short: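 Promastigotes were incubated 24 h with 1.0 μM. Membrane permeability was measured by ethidium bromide fluorescence against untreated cells.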

[30] = system: HaCaT; test: Antiproliferative activity against human HaCaT cells assessed as inhibition of cell proliferation incubated for 72 hrs by MTT assay; assay type: functional, cell-based
[31] = system: Leishmania amazonensis; test: Antileishmanial activity against Leishmania amazonensis IFLA/BR/67/PH8 amastigotes infected in female BALB/c mouse assessed as reduction in mean lesion at 5 mg/kg, topically administered for 32 days and measured after 8 to 13 week; conditions: route topical, time 8-13 weeks
[32] = system: Leishmania amazonensis; test: Antileishmanial activity against Leishmania amazonensis IFLA/BR/67/PH8 amastigotes infected in female BALB/c mouse assessed as total ulcerated area by measuring delay in ulcer progression at 5 mg/kg, topically administered for 32 days and measured after 8 to 13 week; conditions: route topical, time 8-13 weeks
[33] = system: Leishmania amazonensis; test: Antileishmanial activity against Leishmania amazonensis assessed as reduction in parasite proliferation at 50 microg/ml incubated for 72 hrs; assay type: functional; design: scale not given: the % may be the effect or the level left; conditions: dose 50 µg/ml
[34] = system: Leishmania amazonensis; test: Antileishmanial activity against Leishmania amazonensis assessed as reduction in parasite proliferation incubated for 72 hrs; assay type: functional, organism-based

## C[C@@H]1[C@H](O)[C@@H](C)/C=C/C=C/C=C/C=C/C=C/C=C/C=C/[C@H](O[C@@H]2O[C@H](C)[C@@H](O)[C@H](N)[C@@H]2O)C[C@@H]2O[C@](O)(C[C@@H](O)C[C@@H](O)[C@H](O)CC[C@@H](O)C[C@@H](O)CC(=O)O[C@H]1C)C[C@H](O)[C@H]2C(=O)O [AMPHOTERICIN B]
[1]
  EC50: 200 nM
[2]
  EC50: 200 nM
[3]
  EC50: 200 nM
[4]
  EC50: 200 nM
[5]
  EC50: 2230 nM

## CC(C)[C@H]1OC(=O)[C@H](Cc2ccccc2)N(C)C(=O)[C@@H](C(C)C)OC(=O)[C@H](Cc2ccccc2)N(C)C(=O)[C@@H](C(C)C)OC(=O)[C@H](Cc2ccccc2)N(C)C1=O
[1]
  EC50: 1200 nM
[2]
  EC50: 800 nM
[3]
  EC50: 900 nM
[4]
  EC50: 600 nM
[6]
  CC50 at 24 h: 17800 nM
[5]
  EC50: 3400 nM
[7]
  CC50 at 24 h: 45500 nM
[8]
  selectivity ratio: 14.8
[9]
  selectivity ratio: 22.3
[10]
  selectivity ratio: 19.8
[11]
  selectivity ratio: 29.7
[12]
  selectivity ratio: 13.4
[13]
  Activity: Active
[14]
  Activity: Active
[15]
  Activity: Active
[16]
  Activity: Active
[17]
  Activity: Active
[18]
  Activity: Active
[19]
  Activity: Active
[20]
  Activity: Active
[21]
  Activity: Active
[22]
  Activity: 95%
[23]
  Activity: Active
[24]
  Activity: 89%
[25]
  Activity: Non-toxic
[26]
  Activity: Active
[27]
  inhibition: Active
[28]
  inhibition: Active
[29]
  Activity: Active
[30]
  IC50: 3900 nM
[31]
  Activity: inactive
[32]
  Activity: Active

## O=c1cc(CO)occ1O [KOJIC ACID]
[33]
  Activity: 79%
[34]
  EC50: 27.8 µg/mL (≈ 196 µM)
